For 24 compounds, pKb, Ki and Ratio Ki results are on record in ChEMBL document CHEMBL1150404, “Synthesis, alpha 1-adrenoceptor antagonist activity, and SAR study of novel arylpiperazine derivatives of phenytoin” (Bioorg Med Chem, 2008).

Assay [1] can be described thus: Antagonist activity at alpha-1-adrenoceptor in Wistar rat thoracic aorta assessed as inhibition of phenylephrine-induced contraction. In kind it is functional, tissue-based. In a few lines: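 Male Wistar rats (200–350 g), thiopental 75 mg/kg ip; endothelium-denuded thoracic aorta rings (~4 mm) in Krebs–Henseleit, 37 °C, pH 7.4, O2/CO2 19:1. Cumulative phenylephrine curves (3·10^-9–3·10^-6 M) before and after 20 min with one of 3–4 antagonist concentrations per ring; 60 min recovery between curves.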

Assay [2] in a line: Displacement of [3H]clonidine from alpha-2-adrenoceptor in Wistar rat cerebral cortex membrane. In kind it is tissue-based. In a few lines: (§1)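 Rat brain homogenised in ice-cold 50 mM Tris–HCl pH 7.6, centrifuged twice at 20,000g for 20 min at 0–4 °C. Membranes incubated with [3H]prazosin 0.2 nM (α1) or [3H]clonidine 2 nM (α2) and 7–8 test concentrations (10^-11–10^-4 M). Filter-bound radioactivity counted by liquid scintillation; duplicates; curve-fitted, Ki by Cheng–Prusoff.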

A further assay is filed under the species Rattus norvegicus. As to the kind of experiment: Selectivity of Ki for alpha-2-adrenoceptor to Ki for alpha-1-adrenoceptor in Wistar rat cerebral cortex membrane. In kind it is tissue-based.
The nature of assay [3]: Displacement of [3H]prazosin from alpha-1-adrenoceptor in Wistar rat cerebral cortex membrane. It counts as tissue-based. In a few lines:
as §1
A general note: Displacement assays read how much labelled ligand stays bound in the presence of the test substance.

Each structure is given as a SMILES string.

Usually pKb stands for the negative decadic logarithm of the Kb, by convention in mol/L. As usually defined, the Ki is the equilibrium dissociation constant of an inhibitor or competing ligand from its target. Read a high Ki as weaker binding. For the compound `CCOc1ccccc1N1CCN(CC(O)CN2C(=O)N(C)C(=O)C2(c2ccccc2)c2ccccc2)CC1` (stereo unspecified), the pKb in assay [1] is 7.022. Further, the inhibition constant (Ki) in assay [2] was determined as 535 nM. Besides, in the assay listed under Rattus norvegicus, the Ratio Ki was 4.4.

Regarding `COC(=O)C(C)N1C(=O)N(CC(O)CN2CCN(c3ccccc3OC)CC2)C(c2ccccc2)(c2ccccc2)C1=O` (stereo unspecified), the figures for the Ki in assay [3] and in assay [2] were 104 nM and 449 nM, respectively. Also, in assay [1], the pKb was 7.084. In addition, the Ratio Ki in the assay filed under Rattus norvegicus was determined as 4.32.

Turning to `COc1ccccc1N1CCN(C(C)CN2C(=O)NC3c4ccccc4NC3C2=O)CC1` (stereo unspecified), the Ki in assay [3] is 0.1 nM.

Consider `COc1ccccc1N1CCN(CCCn2nc(-n3ccnc3)ccc2=O)CC1`, for which the Ki in assay [3] is 0.2 nM.

As to `COc1ccccc1N1CCN(C(C)CN2C(=O)C3Oc4ccccc4C3N(C)C2=O)CC1` (stereo unspecified), affinity in assay [3] was put at a Ki of 0.1 nM.

Regarding `CCOc1ccccc1N1CCN(CCCCCn2ncc(N3CCN(CCOc4ccccc4OC)CC3)c(Cl)c2=O)CC1`, the affinity in assay [3], expressed as Ki, was 0.05 nM.

Take `COc1ccccc1N1CCN(CCCN2C(=O)NC3c4ccccc4OC3C2=O)CC1` (stereo unspecified): the affinity in assay [3], expressed as Ki, was 0.1 nM.

`CCOc1ccccc1OCCN1CCN(c2cnn(CCCCCN3CCN(c4ccccc4OC(C)C)CC3)c(=O)c2Cl)CC1`: the affinity in assay [3], expressed as Ki, was 0.05 nM.

In the case of `COc1ccccc1N1CCN(C(C)CCN2C(=O)C3C(c4ccccc4N3C)N(C)C2=O)CC1` (stereo unspecified), the affinity in assay [3], expressed as Ki, was 0.1 nM.

In assay [3], `O=c1ccc(-n2cnc3ccccc32)nn1CCCCCCCN1CCN(c2ccccc2Cl)CC1` showed an inhibition constant Ki of 0.2 nM.

Take `COc1ccccc1N1CCN(CCCN2C(=O)C3Nc4ccccc4C3N(C)C2=O)CC1` (stereo unspecified): in assay [3], the affinity, expressed as Ki, was 0.1 nM.

For the compound `COc1ccccc1OCCN1CCN(c2cnn(CCCCCN3CCN(c4ccccc4OC(C)C)CC3)c(=O)c2Cl)CC1`, in assay [3], the Ki came to 0.05 nM. This Ki lies about 2-fold lower than the previous one.

In turn, `COc1ccccc1OCCN1CCN(c2cnn(CCCCCCN3CCN(c4ccccc4OC)CC3)c(=O)c2Cl)CC1` yielded a Ki in assay [3] of 0.05 nM. In other words, the picomolar range.

`COc1ccccc1N1CCN(CCCCCCn2nc(-n3ccc4ccccc43)ccc2=O)CC1`: in assay [3], the affinity corresponds to a Ki of 0.2 nM.

As for `COc1ccccc1N1CCN(CCCN2C(=O)C3Sc4ccccc4C3N(C)C2=O)CC1` (stereo unspecified), the Ki in assay [3] turned out to be 0.1 nM.

In turn, `COc1ccccc1N1CCN(CCCCCn2nc(-n3ccnc3)ccc2=O)CC1` registered a Ki in assay [3] of 0.2 nM.

`COc1ccccc1N1CCN(C(C)CCN2C(=O)C3Nc4ccccc4C3N(C)C2=O)CC1` (stereo unspecified) displayed a Ki in assay [3] of 0.1 nM.

Take `COc1ccccc1N1CCN(CCN2C(=O)NC3c4ccccc4NC3C2=O)CC1` (stereo unspecified): in assay [3], the affinity, expressed as Ki, was 0.1 nM.

On to `COc1ccccc1N1CCN(CCN2C(=O)C3C(c4ccccc4N3C)N(C)C2=O)CC1` (stereo unspecified), for which the inhibition constant Ki in assay [3] is 0.1 nM.

In assay [3], `COc1ccccc1OCCN1CCN(c2cnn(CCCCN3CCN(c4ccccc4OC)CC3)c(=O)c2Cl)CC1` showed a Ki of 0.05 nM.

In assay [3], `CCOc1ccccc1OCCN1CCN(c2cnn(CCCN3CCN(c4ccccc4OC(C)C)CC3)c(=O)c2Cl)CC1` displayed a Ki of 0.05 nM. This lies in the picomolar range.

`CCOc1ccccc1OCCN1CCN(c2cnn(CCN3CCN(c4ccccc4OCC)CC3)c(=O)c2Cl)CC1` had a Ki in assay [3] of 0.05 nM.

`COC(=O)CN1C(=O)N(CC(O)CN2CCN(c3ccccc3OC)CC2)C(c2ccccc2)(c2ccccc2)C1=O` (stereo unspecified): the results for the Ki in assay [3] and in assay [2] were 198 nM and 800 nM, respectively. The Ratio Ki in the assay listed under Rattus norvegicus is 4.04.

For `COc1ccccc1N1CCN(CCN2C(=O)NC3c4ccccc4OC3C2=O)CC1` (stereo unspecified), in assay [3], the affinity corresponds to a Ki of 0.1 nM.
